{"data": "Results gathered from unrelated publications", "BTK": "Tyrosine-protein kinase BTK (BTK, Homo sapiens, UniProt Q06187)", "AKT2": "RAC-beta serine/threonine-protein kinase (AKT2, Homo sapiens, UniProt P31751)", "note": "Each line is one published result; the experiments were not run side by side."}
{"Compound": "Cc1nc(Nc2ncc(C(=O)Nc3c(C)cccc3Cl)s2)cc(N2CC[C@@H](N)C2)n1", "target": "BTK", "assay": "enzyme activity, inhibitor, mobility shift", "conditions": "1 nM", "measurement": "inhibition", "result": "71%"}
{"Compound": "COc1ccc2oc(-c3ccc4nc(N)oc4c3)c/c(=N\\c3ccccc3NC(=O)CCN)c2c1", "target": "Casein kinase II subunit alpha (CSNK2A1, Homo sapiens, UniProt P68400)", "assay": "binding", "conditions": "1 µM", "measurement": "remaining binding", "result": "106%"}
{"Compound": "CCCCC(=O)Nc1ccc(-c2ccc3ncn(CCC)c(=O)c3c2)cn1", "target": "Mast/stem cell growth factor receptor Kit (KIT, Homo sapiens, UniProt P10721, T670I/V559D)", "assay": "binding, competition with immobilised ligand", "conditions": "0.5 µM", "measurement": "remaining binding", "result": "79%"}
{"Compound": "[2H]c1cc(C)c(NC(=O)c2cnc(Nc3cc(N4CCCCC4)nc(C)n3)s2)c(Cl)c1", "target": "BTK", "assay": "enzyme activity, inhibitor, mobility shift", "conditions": "100 pM", "measurement": "inhibition", "result": "> 50%"}
{"Compound": "Cc1cc(O)c(-c2ccc([C@@H](C)CN(C)C)cc2)c2c1[nH]c(=O)c1sccc12", "target": "Ribosomal protein S6 kinase alpha-5, N-terminal kinase domain (RPS6KA5, Homo sapiens, UniProt O75582)", "assay": "enzyme activity, inhibitor", "conditions": "0.1 µM", "measurement": "inhibition", "result": "3.82%"}
{"Compound": "Cc1cc(-c2ccnc3[nH]cc(F)c23)cc(F)c1[C@@]1(O)[C@H](C)CN(C(=O)CN)C[C@@H]1C", "target": "AKT2", "assay": "enzyme activity, inhibitor", "conditions": "15 nM", "measurement": "remaining activity", "result": "94.5%"}
{"Compound": "N#Cc1ccc(NC(=O)Nc2ccccc2)cc1", "target": "Mast/stem cell growth factor receptor Kit (KIT, Homo sapiens, UniProt P10721, D816V)", "assay": "cell-free assay, competition with immobilised ligand", "conditions": "25 µM", "measurement": "remaining binding", "result": "89%"}
{"Compound": "Cc1nc(Nc2ncc(C(=O)Nc3c(C)cccc3Cl)s2)cc(N2CC[C@H](O)C2)n1", "target": "BTK", "assay": "enzyme activity, inhibitor, mobility shift", "conditions": "1 nM", "measurement": "inhibition", "result": "72%"}
{"Compound": "Cc1cc(-c2ccnc3[nH]cc(F)c23)cc(F)c1[C@@]1(O)[C@H](C)CN(C2CCS(=O)(=O)CC2)C[C@@H]1C", "target": "AKT2", "assay": "enzyme activity, inhibitor", "conditions": "0.1 µM", "measurement": "remaining activity", "result": "103%"}
{"Compound": "C1=C/COCc2cc(ccc2OCCN2CCCC2)Nc2nccc(n2)-c2cccc(c2)COC/1", "target": "Serine/threonine-protein kinase Nek11 (NEK11, Homo sapiens, UniProt Q8NG66)", "assay": "binding", "conditions": "0.1 µM", "measurement": "remaining binding", "result": "95%"}
{"Compound": "[2H]c1cc(C)c(NC(=O)c2cnc(Nc3cc(N4CC[C@@H](N)C4)nc(C)n3)s2)c(Cl)c1", "target": "BTK", "assay": "enzyme activity, inhibitor, mobility shift", "conditions": "1 nM", "measurement": "inhibition", "result": "52%"}
{"Compound": "C#Cc1cnc(Nc2ccnc(CO)c2)nc1Nc1ccccc1S(C)(=O)=NC#N (centres unmarked)", "target": "Atypical kinase COQ8A, mitochondrial (COQ8A, Homo sapiens, UniProt Q8NI60)", "assay": "cell-free assay", "conditions": "1 µM", "measurement": "remaining signal", "result": "97%"}
{"Compound": "C#Cc1cc(-c2cc(Nc3nc(N[C@@H](C)c4ccc(F)cn4)ncc3Cl)n[nH]2)ccc1C=O", "target": "Mitogen-activated protein kinase kinase kinase 19 (MAP3K19, Homo sapiens, UniProt Q56UN5)", "assay": "enzyme activity, inhibitor", "conditions": "0.2 µM", "measurement": "inhibition", "result": "3.1%"}
{"Compound": "C[C@H](NC(=O)C(=O)Nc1ccccc1C(C)(C)C)C(=O)N[C@@H](CC(=O)O)C(=O)COc1c(F)c(F)cc(F)c1F", "target": "Caspase-4 (Casp4, Mus musculus, UniProt P70343)", "assay": "enzyme activity, inhibitor", "measurement": "kinact/KI", "result": "448000 M⁻¹ s⁻¹"}
